Measured values reported in paper PMC2833353 (Cancer research, 2009).
Where a SMILES comes first, the peptide text is derived from it. Bridges are numbered along the chain shown (N, C = ends). The star is where a group is joined. DOTA = O=C(O)CN1CCN(CC(=O)O)CCN(CC(=O)*)CCN(CC(=O)O)CC1

Assays:
[1] = biological target: integrin αvβ3 (Homo sapiens) (UniProt P06756); conditions: cited from earlier work
U87MG cells = conditions: read-out: IC50, competition binding of 125I-echistatin on U87MG cells; cited from earlier work
[2] = In vivo biodistribution study in U87MG tumor-bearing mice; conditions: female, athymic nude (nu/nu), mouse, iv, total radioactivity; for tissue uptake at 24 h: kidneys; for tissue to tissue ratio at 4 h: tumor / blood
How it was run: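 Female athymic nu/nu mice with subcutaneous shoulder U87MG xenografts (2 × 10^7 cells; tumors ~8–10 mm) were anesthetized and given ~100 μCi of 64Cu-DOTA-labeled knottin peptide by tail vein, then sacrificed at 0.5, 1, 4 or 24 h. Tumor, blood, kidneys and other organs were weighed and gamma-counted against a tracer aliquot, giving %ID/g and tumor-to-organ ratios. Mean ± SD, ≥3 mice.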

Echistatin, sequence (P17347 131-179): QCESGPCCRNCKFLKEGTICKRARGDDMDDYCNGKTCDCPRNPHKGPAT
integrin αvβ3 (Homo sapiens), sequence (P06756 31-1048, chain 1 of 2): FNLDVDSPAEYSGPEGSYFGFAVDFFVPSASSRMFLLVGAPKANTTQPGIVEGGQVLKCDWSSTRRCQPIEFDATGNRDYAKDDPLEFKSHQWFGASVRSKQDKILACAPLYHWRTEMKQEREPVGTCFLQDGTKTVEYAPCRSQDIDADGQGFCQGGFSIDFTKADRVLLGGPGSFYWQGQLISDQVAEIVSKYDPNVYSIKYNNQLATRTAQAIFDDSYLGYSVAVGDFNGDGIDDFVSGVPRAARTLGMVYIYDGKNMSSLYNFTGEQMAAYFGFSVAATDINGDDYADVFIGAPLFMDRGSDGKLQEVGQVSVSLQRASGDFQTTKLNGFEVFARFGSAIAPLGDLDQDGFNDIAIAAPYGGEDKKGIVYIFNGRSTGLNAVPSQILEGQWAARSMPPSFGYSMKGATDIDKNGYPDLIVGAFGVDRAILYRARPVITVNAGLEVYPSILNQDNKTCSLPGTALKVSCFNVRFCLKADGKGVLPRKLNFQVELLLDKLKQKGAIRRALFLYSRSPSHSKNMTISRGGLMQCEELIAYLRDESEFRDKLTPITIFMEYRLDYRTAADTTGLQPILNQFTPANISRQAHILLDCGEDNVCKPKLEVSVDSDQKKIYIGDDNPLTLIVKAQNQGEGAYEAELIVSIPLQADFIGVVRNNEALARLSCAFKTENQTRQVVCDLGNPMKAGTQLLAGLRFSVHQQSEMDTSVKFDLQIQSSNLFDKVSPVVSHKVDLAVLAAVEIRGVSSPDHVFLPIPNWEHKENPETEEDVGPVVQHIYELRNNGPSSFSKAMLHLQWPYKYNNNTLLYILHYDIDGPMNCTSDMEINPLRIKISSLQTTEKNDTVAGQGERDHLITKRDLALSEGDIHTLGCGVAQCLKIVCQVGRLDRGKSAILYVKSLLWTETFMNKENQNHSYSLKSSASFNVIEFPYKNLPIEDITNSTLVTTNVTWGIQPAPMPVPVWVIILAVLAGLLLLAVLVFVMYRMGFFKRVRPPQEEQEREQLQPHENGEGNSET
integrin αvβ3 (Homo sapiens), sequence (P05106 27-788, chain 2 of 2, further chain): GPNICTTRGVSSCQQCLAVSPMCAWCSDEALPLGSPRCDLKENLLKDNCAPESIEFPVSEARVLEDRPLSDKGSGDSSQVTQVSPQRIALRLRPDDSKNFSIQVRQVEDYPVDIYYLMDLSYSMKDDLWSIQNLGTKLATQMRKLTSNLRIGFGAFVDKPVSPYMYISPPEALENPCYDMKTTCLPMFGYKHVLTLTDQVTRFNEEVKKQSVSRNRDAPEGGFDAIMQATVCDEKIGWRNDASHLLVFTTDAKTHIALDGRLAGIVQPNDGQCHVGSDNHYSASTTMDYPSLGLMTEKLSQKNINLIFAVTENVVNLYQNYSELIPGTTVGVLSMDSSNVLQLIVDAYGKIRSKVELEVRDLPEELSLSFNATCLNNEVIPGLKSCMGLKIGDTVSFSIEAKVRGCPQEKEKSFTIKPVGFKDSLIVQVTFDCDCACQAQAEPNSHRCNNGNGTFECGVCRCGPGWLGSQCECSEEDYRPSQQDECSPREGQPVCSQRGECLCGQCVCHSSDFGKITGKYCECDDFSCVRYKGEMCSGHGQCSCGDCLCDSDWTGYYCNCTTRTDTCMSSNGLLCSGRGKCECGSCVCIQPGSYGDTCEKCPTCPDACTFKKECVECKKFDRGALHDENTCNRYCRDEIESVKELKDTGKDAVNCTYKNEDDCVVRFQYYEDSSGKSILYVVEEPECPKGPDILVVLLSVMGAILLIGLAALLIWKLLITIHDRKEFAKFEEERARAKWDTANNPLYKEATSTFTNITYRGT

| Compound | Kd [1] | IC50 (U87MG cells) | tissue uptake at 24 h [2] | tissue to tissue ratio at 4 h [2] |
| --- | --- | --- | --- | --- |
| Echistatin (from UniProt P17347) | 0.36 nM |  |  |  |
| CC(C)C[C@@H]1NC(=O)[C@@H]2CSSC[C@@H](C(=O)NCC(N)=O)NC(=O)[C@H](Cc3ccccc3)NC(=O)CNC(=O)[C@H](CC(N)=O)NC(=O)[C@@H]3CCCN3C(=O)CNC(=O)[C@@H]3CSSC[C@H](NC(=O)[C@H](CO)NC(=O)[C@H]([C@@H](C)O)NC(=O)[C@@H]4CCCN4C(=O)[C@H](C)NC(=O)[C@H](Cc4c[nH]c5ccccc45)NC(=O)[C@H](CC(=O)O)NC(=O)CNC(=O)[C@H](CCCNC(=N)N)NC(=O)CNC(=O)[C@H](CCC(N)=O)NC(=O)[C@@H]4CCCN4C(=O)[C@@H](NC(=O)CNC(=O)CN4CCN(CC(=O)O)CCN(CC(=O)O)CCN(CC(=O)O)CC4)CSSC[C@H](NC(=O)CNC(=O)[C@H](C)NC1=O)C(=O)N[C@@H](C(C)C)C(=O)N3)C(=O)N[C@@H](CO)C(=O)N[C@@H](CCC(N)=O)C(=O)N[C@@H](CC(=O)O)C(=O)N[C@@H](CO)C(=O)N[C@@H](CC(=O)O)C(=O)N2 [^64Cu-DOTA-2.5D, metal not drawn] ({DOTA}-GCPQGRGDWAPTSCSQDSDCLAGCVCGPNGFCG-NH2; disulfide 2-24, 14-26, 20-32; C-terminus assumed) |  |  | 1.25 ± 0.11 %ID/g | 24.9 ± 2.62 |
| CC(C)C[C@@H]1NC(=O)[C@@H]2CSSC[C@@H](C(=O)NCC(N)=O)NC(=O)[C@H](Cc3ccccc3)NC(=O)CNC(=O)[C@H](CC(N)=O)NC(=O)[C@@H]3CCCN3C(=O)CNC(=O)[C@@H]3CSSC[C@H](NC(=O)[C@H]([C@@H](C)O)NC(=O)[C@H](CC(C)C)NC(=O)[C@@H]4CCCN4C(=O)[C@@H]4CCCN4C(=O)[C@H](CC(N)=O)NC(=O)[C@H](CC(=O)O)NC(=O)CNC(=O)[C@H](CCCNC(=N)N)NC(=O)[C@@H]4CCCN4C(=O)[C@H](CCCNC(=N)N)NC(=O)[C@@H]4CCCN4C(=O)[C@@H](NC(=O)CNC(=O)CN4CCN(CC(=O)O)CCN(CC(=O)O)CCN(CC(=O)O)CC4)CSSC[C@H](NC(=O)CNC(=O)[C@H](C)NC1=O)C(=O)N[C@@H](C(C)C)C(=O)N3)C(=O)N[C@@H](CO)C(=O)N[C@@H](CCC(N)=O)C(=O)N[C@@H](CC(=O)O)C(=O)N[C@@H](CO)C(=O)N[C@@H](CC(=O)O)C(=O)N2 [^64Cu-DOTA-2.5F, metal not drawn] ({DOTA}-GCPRPRGDNPPLTCSQDSDCLAGCVCGPNGFCG-NH2; disulfide 2-24, 14-26, 20-32) |  |  | 1.09 ± 0.15 %ID/g | 42.3 ± 8.65 |
